How the values were obtained:
NS3h_E291Q = test: FP-based DNA binding assay, displacement from mutant; design: species or system hepatitis C virus; settings: Cy5-dT15 displacement at EC85 of protein
Summary of the method: (§1)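 Fluorescence polarization displacement using C-terminally His-tagged NS3h helicase domain mutants and wildtype. Each protein was at its EC85 from titration, with the test compound added in DMSO. Excitation 635 nm, emission 667 nm. IC50 came from dose-response fits, and Ki from Cheng-Prusoff using protein EC50 and concentration, assuming competition with DNA.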

NS3h_H369K = test: as above; design: species or system hepatitis C virus; settings: Cy5-dT15 displacement at EC85 of protein
Summary of the method: as §1

NS3h [1] = molecular target: T1, NS3h (Hepatitis C virus genotype 1b, UniProt Q9WMX2); test: ATPase assay 2: NS3h-catalyzed ATP hydrolysis in the absence of nucleic acids; format: biochemical
NS3h [2] = molecular target: T1, NS3h; test: Differential scanning calorimetry; format: binding; settings: 10 μM NS3h, 300 μM ATA
Summary of the method: (§2)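 Where present, dT20 was at 10 μM, and the test compound was at 10 μM–5 mM. Samples were heated 20–100 °C at 1 °C/min, with a repeat scan of the same sample as baseline. Fitting used a scaled two-state model. For the NS3h-dT20 samples, Tm versus compound concentration was fitted to a dose-response equation.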

NS3h [3] = molecular target: T1, NS3h; test: Isothermal titration calorimetry; format: binding
Summary of the method: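 NS3h was dialysed overnight into 25 mM MOPS pH 7.0, 1.25 mM MgCl2, 0.01% Tween 20, quantified by A280 (ε 52,360 M−1cm−1) and used at 20 μM. The test compound was 250 μM in dialysis buffer, given as 16 injections of 3 μl at 300 s intervals at 5 °C, with the first injection excluded. Baseline was zeroed on the mean of the last three injections, then fitted to an independent sites model. Three titrations were run.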

NS3h [4] = molecular target: T1, NS3h; test: ATPase assay 1: DNA; format: biochemical
NS3h_D290N = test: FP-based DNA binding assay, displacement from mutant; design: species or system hepatitis C virus; settings: Cy5-dT15 displacement at EC85 of protein
Summary of the method: as §1

NS3h R467E = test: as above; design: species or system hepatitis C virus; settings: Cy5-dT15 displacement at EC85 of protein
Summary of the method: as §1

full-length NS3 = full-length NS3 (Hepatitis C virus genotype 1b, UniProt Q9WMX2); test: Studies repeated with full-length NS3 with and without NS4A; settings: presence and absence of NS4A
NS3h_E493Q = test: FP-based DNA binding assay, displacement from mutant; design: species or system hepatitis C virus; settings: Cy5-dT15 displacement at EC85 of protein
Summary of the method: as §1

NS3h (wildtype) [5] = settings: read-out: IC50, polarization shift of a Cy5 labeled oligonucleotide; NS3h bound to Cy5-labeled DNA oligonucleotide; ref 11 (Mukherjee et al.); cited from earlier work
NS3h-dT20 complex = NS3h-dT20 complex (Hepatitis C virus genotype 1b, UniProt Q9WMX2); test: DSC of pre-assembled NS3h-dT20 complex; format: binding
Summary of the method: as §2

NS3h [6] = molecular target: T1, NS3h; test: Electrophoretic mobility shift assay of NS3h-Cy5-dT15 complex; format: binding
NS3h (wildtype) [7] = molecular target: T2, NS3h (wildtype) (Hepatitis C virus (genotype 1b, con1; …, UniProt Q9WMX2 1192-1657); test: EMSA
NS3h (wildtype) [8] = molecular target: T2, NS3h (wildtype); test: ITC

O=C(O)C1=CC(=C(c2ccc(O)c(C(=O)O)c2)c2ccc(O)c(C(=O)O)c2)C=CC1=O [ATA, aurintricarboxylic acid]
Relative Ki (Cheng-Prusoff) compared with wildtype NS3h (NS3h_E291Q): notably lower
Relative Ki (Cheng-Prusoff) compared with wildtype NS3h (NS3h_H369K): similar
Ki (NS3h [1]): 450 ± 150 nM
Change in enthalpy of unfolding (ΔΔH) (NS3h [2]): -52.1 kcal/mol
Increase of unfolding temperature of NS3h (NS3h [2]): 8 °C
Kd (NS3h [3]): 1300 ± 200 nM
ATA monomers binding per NS3h (stoichiometry) (NS3h [3]; 20 μM NS3h titrated with 250 μM ATA, 5 °C): 1.5
ΔH of binding (NS3h [3]; ITC, 5 °C): -3.2 ± 0.14 kcal/mol
ΔS of binding (NS3h [3]; at 5 °C): 63 J/mol K
−TΔS of binding (NS3h [3]; at 5 °C): -4.18 kcal/mol
ΔG of binding (NS3h [3]; at 5 °C, from Kd): -7.39 ± 0.072 kcal/mol
Ki (NS3h [4]): 1400 ± 200 nM
Relative Ki (Cheng-Prusoff) compared with wildtype NS3h (NS3h_D290N): notably lower
Relative Ki (Cheng-Prusoff) compared with wildtype NS3h (NS3h R467E): higher
Sensitivity of full-length NS3 compared with NS3h (full-length NS3): not noted any differences in the sensitivity
Relative Ki (Cheng-Prusoff) compared with wildtype NS3h (NS3h_E493Q): higher
IC50 (NS3h (wildtype) [5]): 1400 nM
EC50 (NS3h-dT20 complex): ~500000 nM
Maximum decrease of Tm of NS3h-dT20 complex (NS3h-dT20 complex; NS3h and dT20 10 μM each, dose response fit): 11 ± 3 °C
IC50 (NS3h [6]): 4000 nM

TTTTTTTTTTTTTTT (ssDNA) [Cy5-dT15]
binding result (NS3h (wildtype) [7]): binds

TTTTTTTTTTTTTTTTTTTT (ssDNA) [dT20]
binding result (NS3h (wildtype) [8]): binds

From article PMC4272346 (Biochemistry, 2013)
